In ChEMBL document CHEMBL1132569:

Legend:
[1] = molecular target: Muscarinic acetylcholine receptor M3 (Homo sapiens) (UniProt P20309); test: Binding affinity at the unliganded human muscarinic acetylcholine receptor M3 was estimated as log affinity (log1/M)
Procedure, shortened: (§1)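 Equilibrium runs were ≥2 h with 2 × 10⁻⁴ M GTP and 0.1–0.7 nM ³H-NMS. Nonspecific binding was defined with 10⁻⁶ M QNB, and bound ligand was filtered and counted. Log affinities came from semiquantitative plus off-rate, quantitative equilibrium, or nonequilibrium assays, fitted by nonlinear least squares to the allosteric ternary complex model.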

[2] = molecular target: Muscarinic acetylcholine receptor M3 (Homo sapiens) (UniProt P20309); test: Cooperativity with NMS at human muscarinic acetylcholine receptor M3
Procedure, shortened: (§2)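 Equilibrium ³H-NMS binding in CHO membranes expressing human m1–m5 receptors was measured with and without ACh, alone and with three agent concentrations. Data were converted to affinity ratios, meaning apparent primary-ligand affinity with agent divided by affinity without it.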

[3] = molecular target: T1, Muscarinic acetylcholine receptor M2 (Homo sapiens) (UniProt P08172); test: Binding affinity at the NMS liganded human muscarinic acetylcholine receptor M2 was estimated as log affinity (log1/M); procedure, shortened: as §1
T1 sequence (whole entry): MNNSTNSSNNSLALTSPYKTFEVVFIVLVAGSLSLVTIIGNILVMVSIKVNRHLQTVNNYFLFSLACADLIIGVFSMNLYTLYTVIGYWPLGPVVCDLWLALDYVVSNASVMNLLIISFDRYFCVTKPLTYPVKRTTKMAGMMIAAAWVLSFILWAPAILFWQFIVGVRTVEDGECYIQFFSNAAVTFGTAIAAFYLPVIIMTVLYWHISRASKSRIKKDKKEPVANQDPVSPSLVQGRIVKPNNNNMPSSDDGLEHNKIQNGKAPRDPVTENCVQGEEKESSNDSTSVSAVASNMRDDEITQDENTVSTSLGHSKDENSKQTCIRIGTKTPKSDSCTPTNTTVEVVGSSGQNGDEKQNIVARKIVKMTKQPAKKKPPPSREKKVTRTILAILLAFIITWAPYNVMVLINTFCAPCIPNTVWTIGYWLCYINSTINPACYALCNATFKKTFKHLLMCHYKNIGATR

[4] = molecular target: T1, Muscarinic acetylcholine receptor M2 (Homo sapiens); test: Binding affinity at the unliganded human muscarinic acetylcholine receptor M2 was estimated as log affinity (log1/M); procedure, shortened: as §1
[5] = molecular target: T2, Muscarinic acetylcholine receptor M1 (Homo sapiens) (UniProt P11229); test: Cooperativity with NMS at human muscarinic acetylcholine receptor M1; procedure, shortened: as §2
T2 sequence (whole entry): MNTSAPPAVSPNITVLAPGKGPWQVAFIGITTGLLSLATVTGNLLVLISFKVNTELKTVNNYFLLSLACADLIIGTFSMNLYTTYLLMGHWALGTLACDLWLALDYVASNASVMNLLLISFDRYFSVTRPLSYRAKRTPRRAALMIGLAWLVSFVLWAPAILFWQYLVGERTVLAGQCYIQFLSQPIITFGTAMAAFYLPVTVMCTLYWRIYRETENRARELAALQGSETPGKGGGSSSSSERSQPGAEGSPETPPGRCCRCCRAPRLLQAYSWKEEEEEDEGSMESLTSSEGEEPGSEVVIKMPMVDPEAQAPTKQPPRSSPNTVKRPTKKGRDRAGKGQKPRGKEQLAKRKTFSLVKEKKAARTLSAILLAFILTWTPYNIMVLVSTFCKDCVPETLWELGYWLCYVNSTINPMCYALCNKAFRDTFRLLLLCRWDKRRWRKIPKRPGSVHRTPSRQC

[6] = molecular target: T2, Muscarinic acetylcholine receptor M1 (Homo sapiens); test: Cooperativity with acetylcholine at human muscarinic acetylcholine receptor M1; procedure, shortened: as §2
[7] = molecular target: T3, Muscarinic acetylcholine receptor M4 (Homo sapiens) (UniProt P08173); test: Binding affinity at the NMS liganded human muscarinic acetylcholine receptor M4 was estimated as log affinity (log1/M); procedure, shortened: as §1
T3 sequence (whole entry): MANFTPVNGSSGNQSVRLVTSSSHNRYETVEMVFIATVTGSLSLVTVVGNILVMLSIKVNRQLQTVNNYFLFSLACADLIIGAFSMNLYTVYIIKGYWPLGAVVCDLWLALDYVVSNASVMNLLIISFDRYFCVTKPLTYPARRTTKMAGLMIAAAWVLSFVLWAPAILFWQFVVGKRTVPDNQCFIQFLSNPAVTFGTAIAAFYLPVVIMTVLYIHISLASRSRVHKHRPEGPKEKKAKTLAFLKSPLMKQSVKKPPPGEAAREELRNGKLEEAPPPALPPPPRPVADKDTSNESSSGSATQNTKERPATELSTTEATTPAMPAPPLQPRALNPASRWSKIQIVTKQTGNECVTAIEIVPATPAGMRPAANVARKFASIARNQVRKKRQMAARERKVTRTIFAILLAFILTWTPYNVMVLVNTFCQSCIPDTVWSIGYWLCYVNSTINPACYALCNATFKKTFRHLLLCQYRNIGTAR

[8] = molecular target: T1, Muscarinic acetylcholine receptor M2 (Homo sapiens); test: Cooperativity with NMS at human muscarinic acetylcholine receptor M2; procedure, shortened: as §2
[9] = molecular target: T2, Muscarinic acetylcholine receptor M1 (Homo sapiens); test: Binding affinity at the unliganded human muscarinic acetylcholine receptor M1 was estimated as log affinity (log1/M); procedure, shortened: as §1
[10] = molecular target: T1, Muscarinic acetylcholine receptor M2 (Homo sapiens); test: Cooperativity with acetylcholine at human muscarinic acetylcholine receptor M2; procedure, shortened: as §2
[11] = molecular target: T3, Muscarinic acetylcholine receptor M4 (Homo sapiens); test: Cooperativity with NMS at human muscarinic acetylcholine receptor M4; procedure, shortened: as §2
[12] = molecular target: T2, Muscarinic acetylcholine receptor M1 (Homo sapiens); test: Binding affinity at the NMS liganded human muscarinic acetylcholine receptor M1 was estimated as log affinity (log1/M); procedure, shortened: as §1
[13] = molecular target: T3, Muscarinic acetylcholine receptor M4 (Homo sapiens); test: Cooperativity with acetylcholine at human muscarinic acetylcholine receptor M4; procedure, shortened: as §2
[14] = molecular target: Muscarinic acetylcholine receptor M3 (Homo sapiens) (UniProt P20309); test: Binding affinity at the NMS liganded human muscarinic acetylcholine receptor M3 was estimated as log affinity (log1/M); procedure, shortened: as §1
[15] = molecular target: T3, Muscarinic acetylcholine receptor M4 (Homo sapiens); test: Binding affinity at the unliganded human muscarinic acetylcholine receptor M4 was estimated as log affinity (log1/M); procedure, shortened: as §1
[16] = molecular target: Muscarinic acetylcholine receptor M3 (Homo sapiens) (UniProt P20309); test: Cooperativity with acetylcholine at human muscarinic acetylcholine receptor M3; procedure, shortened: as §2

Muscarinic acetylcholine receptor M3 (Homo sapiens), sequence (P20309 whole entry, looked up): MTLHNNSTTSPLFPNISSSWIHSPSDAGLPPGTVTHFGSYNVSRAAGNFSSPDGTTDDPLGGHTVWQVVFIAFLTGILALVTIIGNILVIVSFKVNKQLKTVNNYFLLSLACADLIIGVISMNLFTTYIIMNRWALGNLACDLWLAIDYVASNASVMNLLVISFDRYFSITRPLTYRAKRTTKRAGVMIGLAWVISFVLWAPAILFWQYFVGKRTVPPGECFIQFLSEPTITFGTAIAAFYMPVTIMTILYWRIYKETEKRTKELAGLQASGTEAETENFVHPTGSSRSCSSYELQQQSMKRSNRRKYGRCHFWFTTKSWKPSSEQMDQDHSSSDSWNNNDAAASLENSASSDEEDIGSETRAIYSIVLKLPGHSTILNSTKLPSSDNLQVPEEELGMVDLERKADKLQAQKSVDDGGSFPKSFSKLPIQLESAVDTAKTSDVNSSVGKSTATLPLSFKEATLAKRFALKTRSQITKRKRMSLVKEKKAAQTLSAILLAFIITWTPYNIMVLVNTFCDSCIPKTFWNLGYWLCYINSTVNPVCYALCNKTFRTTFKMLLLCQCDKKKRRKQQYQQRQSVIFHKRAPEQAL

O=C1C[C@@H]2OCC=C3C[N+]4(CC5CCCCC5)CC[C@]56c7ccccc7N1[C@H]5[C@H]2[C@H]3C[C@@H]64 (stereo partly drawn)
Affinity [1]: 4 | Cooperativity [2]: 2 | Affinity [3]: 5.5 | Affinity [4]: < 4.9 | Cooperativity [5]: 2 | Cooperativity [6]: < 0.2 | Affinity [7]: 4.8 | Cooperativity [8]: > 2 | Affinity [9]: < 4.6 | Cooperativity [10]: < 0.2 | Cooperativity [11]: 2 | Affinity [12]: 4.8 | Cooperativity [13]: < 0.2 | Affinity [14]: 4.1 | Affinity [15]: 4.5 | Cooperativity [16]: < 0.2

O=C1C[C@@H]2OCC=C3C[N+]4(Cc5ccc6ccccc6c5)CC[C@]56c7ccccc7N1[C@H]5[C@H]2[C@H]3C[C@@H]64 (stereo partly drawn)
Affinity [1]: < 5.8 | Cooperativity [2]: 2 | Affinity [3]: 6.1 | Affinity [4]: 5.5 | Cooperativity [5]: 2 | Cooperativity [6]: 0.8 | Affinity [7]: 5.9 | Cooperativity [8]: > 2 | Affinity [9]: < 5.3 | Cooperativity [10]: < 0.2 | Cooperativity [11]: 2 | Affinity [12]: 5.5 | Cooperativity [13]: 0.8 | Affinity [14]: 6 | Affinity [15]: < 5.6 | Cooperativity [16]: 0.8

O=C1C[C@@H]2OCC=C3C[N+]4(Cc5ccc(-c6ccccc6)cc5)CC[C@]56c7ccccc7N1[C@H]5[C@H]2[C@H]3C[C@@H]64 (stereo partly drawn)
Affinity [1]: 5.6 | Cooperativity [2]: 1.19 | Affinity [3]: 5.9 | Affinity [4]: 5.6 | Cooperativity [5]: 0.8 | Cooperativity [6]: < 0.2 | Affinity [7]: 6.3 | Cooperativity [8]: > 2 | Affinity [9]: 5.7 | Cooperativity [10]: < 0.2 | Cooperativity [11]: 2 | Affinity [12]: 5.3 | Cooperativity [13]: 0.8 | Affinity [14]: 5.7 | Cooperativity [16]: < 0.2

C[N+]12CC[C@@]34c5ccccc5N5C(=O)C[C@@H]6OCC=C(C1)[C@H](C[C@@H]32)[C@@H]6[C@H]54 (stereo partly drawn)
Affinity [1]: < 4 | Cooperativity [2]: 2 | Affinity [3]: 5.1 | Affinity [4]: 4.4 | Cooperativity [5]: > 2 | Cooperativity [6]: 0.8 | Affinity [7]: 4.7 | Cooperativity [8]: > 2 | Affinity [9]: < 4.1 | Cooperativity [10]: < 0.2 | Cooperativity [11]: > 2 | Affinity [12]: 4.5 | Cooperativity [13]: < 0.2 | Affinity [14]: 4.1 | Affinity [15]: 4.1 | Cooperativity [16]: 0.8

O=C1C[C@@H]2OCC=C3C[N+]4(CCc5ccccc5)CC[C@]56c7ccccc7N1[C@H]5[C@H]2[C@H]3C[C@@H]64 (stereo partly drawn)
Affinity [1]: 4.8 | Cooperativity [2]: 0.8 | Affinity [3]: 5.7 | Affinity [4]: 5.3 | Cooperativity [5]: 1.19 | Cooperativity [6]: < 0.2 | Affinity [7]: 5.5 | Cooperativity [8]: > 2 | Affinity [9]: 4.9 | Cooperativity [10]: < 0.2 | Cooperativity [11]: 2 | Affinity [12]: 4.9 | Cooperativity [13]: < 0.2 | Affinity [14]: 4.6 | Affinity [15]: 5.2 | Cooperativity [16]: < 0.2

O=C1C[C@@H]2OCC=C3CN4CC[C@]56c7ccccc7N1[C@H]5[C@H]2[C@H]3C[C@H]46
Affinity [3]: 5.3 | Affinity [4]: 5 | Affinity [7]: 5.2 | Cooperativity [8]: > 2 | Cooperativity [10]: < 0.2 | Cooperativity [11]: 2 | Cooperativity [13]: 0.8 | Affinity [15]: 5

O=C1C[C@@H]2OCC=C3C[N+]4(Cc5ccc([N+](=O)[O-])cc5)CC[C@]56c7ccccc7N1[C@H]5[C@H]2[C@H]3C[C@@H]64 (stereo partly drawn)
Affinity [1]: 4.6 | Cooperativity [2]: 1.19 | Affinity [3]: 5.6 | Affinity [4]: 4.8 | Cooperativity [5]: > 2 | Cooperativity [6]: 0.8 | Affinity [7]: 5.4 | Cooperativity [8]: > 2 | Affinity [9]: < 4.8 | Cooperativity [10]: < 0.2 | Cooperativity [11]: > 2 | Affinity [12]: 5.3 | Cooperativity [13]: < 0.2 | Affinity [14]: 4.6 | Affinity [15]: 5 | Cooperativity [16]: 0.8

C=CC[N+]12CC[C@@]34c5ccccc5N5C(=O)C[C@@H]6OCC=C(C1)[C@H](C[C@@H]32)[C@@H]6[C@H]54 (stereo partly drawn)
Affinity [1]: 4.6 | Cooperativity [2]: 1.19 | Affinity [3]: 5.9 | Affinity [4]: 5.3 | Cooperativity [5]: 1.19 | Cooperativity [6]: < 0.2 | Affinity [7]: 5 | Cooperativity [8]: > 2 | Affinity [9]: 4.7 | Cooperativity [10]: < 0.2 | Cooperativity [11]: 1.19 | Affinity [12]: 4.7 | Cooperativity [13]: 0.8 | Affinity [14]: 4.6 | Affinity [15]: 5 | Cooperativity [16]: < 0.2

CC[N+]12CC[C@@]34c5ccccc5N5C(=O)C[C@@H]6OCC=C(C1)[C@H](C[C@@H]32)[C@@H]6[C@H]54 (stereo partly drawn)
Affinity [1]: 4.2 | Cooperativity [2]: 1.19 | Affinity [3]: 5.2 | Affinity [4]: 4.7 | Cooperativity [5]: 2 | Cooperativity [6]: 0.8 | Affinity [7]: 4.9 | Cooperativity [8]: > 2 | Affinity [9]: < 4.5 | Cooperativity [10]: < 0.2 | Cooperativity [11]: > 2 | Affinity [12]: 4.6 | Cooperativity [13]: < 0.2 | Affinity [14]: 4.2 | Affinity [15]: 4.3 | Cooperativity [16]: 0.8

O=C1C[C@@H]2OCC=C3C[N+]4([O-])CC[C@]56c7ccccc7N1[C@H]5[C@H]2[C@H]3C[C@@H]64 (stereo partly drawn)
Affinity [1]: < 3.9 | Cooperativity [2]: 2 | Affinity [3]: 4.4 | Affinity [4]: < 4.1 | Cooperativity [5]: 2 | Cooperativity [6]: 0.8 | Affinity [7]: 4.1 | Cooperativity [8]: > 2 | Affinity [9]: < 3.6 | Cooperativity [10]: 0.8 | Cooperativity [11]: 2 | Affinity [12]: 3.8 | Cooperativity [13]: 0.8 | Affinity [14]: 3.9 | Affinity [15]: < 3.8 | Cooperativity [16]: 0.8

C=CC[N+]12CC[C@@]34c5ccccc5N5/C=C6/[C@H]7C[C@H]8[C@@]9(CC[N@@+]8(CC=C)C/C7=C/CO)c7ccccc7N(/C=C(/[C@@H](C[C@@H]31)/C(=C\CO)C2)[C@H]54)[C@@H]69 (stereo partly drawn)
Affinity [1]: < 4 | Cooperativity [2]: 0.8 | Affinity [3]: 6.5 | Affinity [4]: 6 | Cooperativity [5]: 0.8 | Cooperativity [6]: < 0.2 | Affinity [7]: 4.7 | Cooperativity [8]: > 2 | Affinity [9]: 4.9 | Cooperativity [10]: < 0.2 | Cooperativity [11]: 1.19 | Affinity [12]: 4.5 | Cooperativity [13]: < 0.2 | Affinity [14]: 3.5 | Affinity [15]: 4.7 | Cooperativity [16]: 0.8

O=C1C[C@@H]2OCC=C3C[N+]4(Cc5ccccc5)CC[C@]56c7ccccc7N1[C@H]5[C@H]2[C@H]3C[C@@H]64 (stereo partly drawn)
Affinity [1]: < 5.2 | Cooperativity [2]: 2 | Affinity [3]: 6.3 | Affinity [4]: 5.3 | Cooperativity [5]: 2 | Cooperativity [6]: < 0.2 | Affinity [7]: 5.6 | Cooperativity [8]: > 2 | Affinity [9]: < 5 | Cooperativity [10]: < 0.2 | Cooperativity [11]: 2 | Affinity [12]: 5.2 | Cooperativity [13]: 0.8 | Affinity [14]: 5.3 | Affinity [15]: < 5.3 | Cooperativity [16]: 0.8
